# Test results taken from ChEMBL document CHEMBL5360548, “Fatty acids as molecular carriers in cleavable antifungal conjugates” (Eur J Med Chem, 2023).
# The source made the active and inactive calls. The rule behind the calls is not given here.
# How the values were obtained:
# Pichia kudriavzevii = experiment: Antifungal activity Candida krusei DSM 6128 by two-fold dilution method; format: functional
# Procedure, shortened: (§1)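 Serial two-fold broth microdilution MIC per CLSI M27-A3, in RPMI-1640 without bicarbonate, with L-glutamine, 2% glucose and 3.45% MOPS, pH 7.0. Conjugates tested at 512–1 µg mL-1, 5-FC at 64–0.125 µg mL-1. Strains maintained at 30 °C in YPD medium and stored on YPD agar.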
# Debaryomyces hansenii = experiment: Antifungal activity Candida famata DSM 3428 by two-fold dilution method; format: functional; procedure, shortened: as §1
# Candida albicans [1] = experiment: Antifungal activity Candida albicans ATCC 10231 by two-fold dilution method; format: functional; procedure, shortened: as §1
# [2] = tested on: Meyerozyma guilliermondii; experiment: Antifungal activity Candida guilliermondii DSM 11947 by two-fold dilution method; format: functional; procedure, shortened: as §1
# Kluyveromyces marxianus = experiment: Antifungal activity Candida pseudotropicalis KKP 324 by two-fold dilution method; format: functional; procedure, shortened: as §1
# Diutina rugosa = experiment: Antifungal activity Candida rugosa DSM 2031 by two-fold dilution method; format: functional; procedure, shortened: as §1
# Candida parapsilosis = experiment: Antifungal activity Candida parapsilosis DSM 5784 by two-fold dilution method; format: functional; conditions: Lodderomyces parapsilosis; procedure, shortened: as §1
# [3] = Induction of hemolysis in human RBC at upto 200 ug/ml incubated for 30 mins by absorbance based microplate reader analysis relative to control; format: toxicity, cell-based, Erythrocyte; conditions: human red blood cells (erythrocytes), up to 200 µg/mL
# Procedure, shortened: (§2)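 Human erythrocytes at 2 × 10^7 cells mL-1 in saline, exposed to two-fold dilutions from DMSO stocks (final 200–0.4 µg mL-1), 37 °C, 30 min, then centrifuged. Hemoglobin in supernatant read at A540. Percent hemolysis scaled between DMSO (0%) and Triton X-100 (100%) controls. EH50 interpolated as the concentration giving 50% of the positive-control A540.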
# Nakaseomyces glabratus = experiment: Antifungal activity Candida glabrata DSM 11226 by two-fold dilution method; format: functional; procedure, shortened: as §1
# Candida albicans [4] = experiment: Antifungal activity Candida albicans ATCC 10231 at 512 ug/ml by two-fold dilution method; format: functional, organism-based; conditions: dose 512.0 µg/ml; procedure, shortened: as §1
# [5] = Induction of hemolysis in human RBC incubated for 30 mins by absorbance based microplate reader analysis; format: toxicity, cell-based, Erythrocyte; conditions: human red blood cells (erythrocytes); procedure, shortened: as §2
# [6] = Drug localization in cytoplasm of Candida cells measured after 1 hr by confocal microscopy based analysis; format: ADME, cell-based
# Procedure, shortened: (§3)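 Candida from overnight YPD culture were washed, grown in RPMI-1640 at 30 °C with shaking from OD660 0.1 to 0.3, then resuspended in PBS to OD660 0.2. Fluorescent conjugate added to 50 µg mL-1 final and incubated at 30 °C, 150 rpm. Samples taken over time, washed 4× in PBS, imaged by confocal microscopy (ex 438, em 527 nm).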
# [7] = Drug uptake in Candida glabrata cells assessed as increase in number of cells emitting green fluorescence measured after 10 to 30 mins by fluorescence based analysis; format: ADME, cell-based; conditions: nakaseomyces glabratus; time 10-30 min; procedure, shortened: as §3
SMILES,MIC (Pichia kudriavzevii),MIC (Debaryomyces hansenii),MIC (Candida albicans [1]),MIC [2],MIC (Kluyveromyces marxianus),MIC (Diutina rugosa),MIC (Candida parapsilosis),hemolysis at 0.5 h [3],MIC (Nakaseomyces glabratus),Activity (Candida albicans [4]),HC50 at 0.5 h [5],Drug uptake [6],Drug uptake [7]
CCCCCCCCCCCCCC(=O)Oc1cc(C)cc(C)c1C(C)(C)CC(=O)Oc1ncc(F)c(N)n1,512 µg/mL,4 µg/mL,4 µg/mL,8 µg/mL,32 µg/mL,16 µg/mL,4 µg/mL,< 5%,2 µg/mL,–,–,–,–
CCCCCCCCCCCCCCCCCC(=O)Oc1cc(C)cc(C)c1C(C)(C)CC(=O)NCCNc1ccc2c3c(cccc13)C(=O)N(CCCC)C2=O,–,–,–,–,–,–,–,–,–,inactive,–,–,–
CCCCCCCCCCCC(=O)Oc1cc(C)cc(C)c1C(C)(C)CC(=O)NCCNc1ccc2c3c(cccc13)C(=O)N(CCCC)C2=O,–,–,–,–,–,–,–,–,–,inactive,–,–,–
CCCCCCCCCC(=O)Oc1cc(C)cc(C)c1C(C)(C)CC(=O)NCCNc1ccc2c3c(cccc13)C(=O)N(CCCC)C2=O,–,–,–,–,–,–,–,–,–,inactive,–,–,–
Nc1nc(=O)[nH]cc1F [FLUCYTOSINE],> 512 µg/mL,1 µg/mL,1 µg/mL,0.5 µg/mL,1 µg/mL,2 µg/mL,2 µg/mL,–,0.5 µg/mL,–,–,–,–
CCCCCCCCCCCCCCCCCC(=O)Oc1cc(C)cc(C)c1C(C)(C)CC(=O)Oc1ncc(F)c(N)n1,> 512 µg/mL,256 µg/mL,128 µg/mL,256 µg/mL,512 µg/mL,> 512 µg/mL,128 µg/mL,< 5%,32 µg/mL,–,–,–,–
CCCCCCCC(=O)Oc1cc(C)cc(C)c1C(C)(C)CC(=O)Oc1ncc(F)c(N)n1,128 µg/mL,4 µg/mL,8 µg/mL,8 µg/mL,32 µg/mL,16 µg/mL,4 µg/mL,< 5%,2 µg/mL,–,–,–,–
CCCCN1C(=O)c2cccc3c(NCCNC(=O)CC(C)(C)c4c(C)cc(C)cc4OC(C)=O)ccc(c23)C1=O,–,–,–,–,–,–,–,–,–,inactive,–,–,–
CCCCCCCCCCCCCCCC(=O)Oc1cc(C)cc(C)c1C(C)(C)CC(=O)NCCNc1ccc2c3c(cccc13)C(=O)N(CCCC)C2=O,–,–,–,–,–,–,–,–,–,inactive,–,–,–
CCCCCCCCCCCCCCCC(=O)Oc1cc(C)cc(C)c1C(C)(C)CC(=O)Oc1ncc(F)c(N)n1,> 512 µg/mL,16 µg/mL,16 µg/mL,32 µg/mL,128 µg/mL,64 µg/mL,8 µg/mL,< 5%,8 µg/mL,–,–,–,–
CCCCCCCCCCCC(=O)Oc1cc(C)cc(C)c1C(C)(C)CC(=O)Oc1ncc(F)c(N)n1,256 µg/mL,4 µg/mL,8 µg/mL,8 µg/mL,64 µg/mL,16 µg/mL,4 µg/mL,< 5%,4 µg/mL,–,–,–,–
CCCCCCCCCCCCCC(=O)Oc1cc(C)cc(C)c1C(C)(C)CC(=O)NCCNc1ccc2c3c(cccc13)C(=O)N(CCCC)C2=O,–,–,–,–,–,–,–,–,–,inactive,–,–,–
C[C@@H]1[C@H](O)[C@@H](C)/C=C/C=C/C=C/C=C/C=C/C=C/C=C/[C@H](O[C@@H]2O[C@H](C)[C@@H](O)[C@H](N)[C@@H]2O)C[C@@H]2O[C@](O)(C[C@@H](O)C[C@@H](O)[C@H](O)CC[C@@H](O)C[C@@H](O)CC(=O)O[C@H]1C)C[C@H](O)[C@H]2C(=O)O [AMPHOTERICIN B],–,–,–,–,–,–,–,–,–,–,3.46 µg/mL,–,–
CCCCCCCCCC(=O)Oc1cc(C)cc(C)c1C(C)(C)CC(=O)Oc1ncc(F)c(N)n1,256 µg/mL,8 µg/mL,8 µg/mL,8 µg/mL,32 µg/mL,16 µg/mL,4 µg/mL,< 5%,4 µg/mL,–,–,–,–
CC(=O)Oc1cc(C)cc(C)c1C(C)(C)CC(=O)Oc1ncc(F)c(N)n1,> 512 µg/mL,8 µg/mL,16 µg/mL,16 µg/mL,64 µg/mL,32 µg/mL,4 µg/mL,< 5%,8 µg/mL,–,–,–,–
CCCCCCCC(=O)Oc1cc(C)cc(C)c1C(C)(C)CC(=O)NCCNc1ccc2c3c(cccc13)C(=O)N(CCCC)C2=O,–,–,–,–,–,–,–,–,–,inactive,–,Active,Active
